Reference: ChEMBL document CHEMBL3526002, “Tissue distribution and identification of radioactivity components at elimination phase after oral administration of [¹⁴C]CS-1036, an α-amylase inhibitor, to rats” (Drug Metab Dispos, 2013)

Key:
Parameters in all cases: dose 5 mg/kg, dosed compound name [14C]CS-1036, route oral
Conditions in all cases: in vivo
Stomach [1] = test: Drug uptake in albino F344/DuCrlCrlj rat stomach at 5 mg/kg, po after 4 hrs by liquid scintillation counting; assay type: ADME, organism-based
Zone of skin [2] = test: Drug uptake in albino F344/DuCrlCrlj rat skin assessed as ng equivalent of CS-1036 at 5 mg/kg, po after 24 hrs by liquid scintillation counting; assay type: ADME, organism-based
[3] = Drug uptake in albino F344/DuCrlCrlj rat thyroid gland assessed as ng equivalent of CS-1036 at 5 mg/kg, po after 72 hrs by liquid scintillation counting; assay type: ADME, organism-based
Small intestine = test: Drug uptake in albino F344/DuCrlCrlj rat small intestine at 5 mg/kg, po after 4 hrs by liquid scintillation counting; assay type: ADME, organism-based
[4] = Drug uptake in albino F344/DuCrlCrlj rat epididymis at 5 mg/kg, po after 8 hrs by liquid scintillation counting; assay type: ADME, organism-based
Zone of skin [5] = test: Drug uptake in albino F344/DuCrlCrlj rat skin assessed as ng equivalent of CS-1036 at 5 mg/kg, po after 168 hrs by liquid scintillation counting; assay type: ADME, organism-based
[6] = Drug uptake in albino F344/DuCrlCrlj rat bone marrow assessed as ng equivalent of CS-1036 at 5 mg/kg, po after 168 hrs by liquid scintillation counting; assay type: ADME, organism-based
Stomach [7] = test: Drug uptake in albino F344/DuCrlCrlj rat stomach assessed as ng equivalent of CS-1036 at 5 mg/kg, po after 24 hrs by liquid scintillation counting; assay type: ADME, organism-based
Stomach [8] = test: Drug uptake in albino F344/DuCrlCrlj rat stomach at 5 mg/kg, po after 1 hr by liquid scintillation counting; assay type: ADME, organism-based
Spleen = test: Drug uptake in albino F344/DuCrlCrlj rat spleen at 5 mg/kg, po after 72 hrs by liquid scintillation counting; assay type: ADME, organism-based
[9] = Drug uptake in albino F344/DuCrlCrlj rat bone marrow at 5 mg/kg, po after 8 hrs by liquid scintillation counting; assay type: ADME, organism-based
[10] = Drug uptake in albino F344/DuCrlCrlj rat fat at 5 mg/kg, po after 24 hrs by liquid scintillation counting; assay type: ADME, organism-based, Adipose tissue
Summary of the method: (§1)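 Male F344/DuCrlCrlj rats (bought at 7 weeks, acclimatized 5–6 days; 159–167 g; n = 3 per time point) received a single oral dose of [14C]CS-1036 at 5 mg/kg. White adipose tissue was collected after abdominal aortic bleeding at 1, 4, 8, 24, 72, 168 or 336 h. Samples were counted by LSC with external-standard efficiency correction. Results were converted to ng equivalents per g from specific activity and sample weight.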

[11] = Drug uptake in albino F344/DuCrlCrlj rat thyroid gland assessed as ng equivalent of CS-1036 at 5 mg/kg, po after 1 hr by liquid scintillation counting; assay type: ADME, organism-based
Cerebrum = test: Drug uptake in albino F344/DuCrlCrlj rat cerebrum at 5 mg/kg, po after 24 hrs by liquid scintillation counting; assay type: ADME, organism-based
Summary of the method: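 Single oral [14C]CS-1036 at 5 mg/kg was given to male rats (159–167 g; n = 3). Cerebrum was collected after aortic bleeding at 1, 4, 8, 24, 72, 168 or 336 h, weighed, and homogenized in 2 volumes of saline. A 0.5 ml aliquot was solubilized in Soluene-350 and counted by LSC with external-standard correction. Results are in ng equivalent/g tissue from specific activity and sample weight.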

Blood [12] = test: Drug uptake in albino F344/DuCrlCrlj rat blood at 5 mg/kg, po after 24 hrs by liquid scintillation counting; assay type: ADME, organism-based
Summary of the method: (§2)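 Male F344/DuCrlCrlj rats (159–167 g; n = 3 per time point) received a single oral dose of [14C]CS-1036 at 5 mg/kg. Blood was taken from the abdominal aorta at 1, 4, 8, 24, 72, 168 and 336 h. Radioactivity was counted by LSC with external-standard efficiency correction. Results were converted to ng equivalent of CS-1036/ml using specific activity and sample volume, and reported as mean + S.D.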

Thymus [13] = test: Drug uptake in albino F344/DuCrlCrlj rat thymus assessed as ng equivalent of CS-1036 at 5 mg/kg, po after 24 hrs by liquid scintillation counting; assay type: ADME, organism-based
Lung = test: Drug uptake in albino F344/DuCrlCrlj rat lung assessed as ng equivalent of CS-1036 at 5 mg/kg, po after 336 hrs by liquid scintillation counting; assay type: ADME, organism-based
Kidney [14] = test: Drug uptake in albino F344/DuCrlCrlj rat kidney at 5 mg/kg, po after 1 hr by liquid scintillation counting; assay type: ADME, organism-based
Heart = test: Drug uptake in albino F344/DuCrlCrlj rat heart at 5 mg/kg, po after 8 hrs by liquid scintillation counting; assay type: ADME, organism-based
Zone of skin [15] = test: Drug uptake in albino F344/DuCrlCrlj rat skin assessed as ng equivalent of CS-1036 at 5 mg/kg, po after 72 hrs by liquid scintillation counting; assay type: ADME, organism-based
Kidney [16] = test: Drug uptake in albino F344/DuCrlCrlj rat kidney at 5 mg/kg, po after 336 hrs by liquid scintillation counting; assay type: ADME, organism-based
Liver = test: Drug uptake in albino F344/DuCrlCrlj rat liver at 5 mg/kg, po after 168 hrs by liquid scintillation counting; assay type: ADME, organism-based
Plasma [17] = test: Drug uptake in albino F344/DuCrlCrlj rat plasma assessed as ng equivalent of CS-1036 at 5 mg/kg, po after 24 hrs by liquid scintillation counting; assay type: ADME, organism-based
[18] = Drug uptake in albino F344/DuCrlCrlj rat fat assessed as ng equivalent of CS-1036 at 5 mg/kg, po after 4 hrs by liquid scintillation counting; assay type: ADME, organism-based, Adipose tissue; summary of the method: as §1
Thymus [19] = test: Drug uptake in albino F344/DuCrlCrlj rat thymus at 5 mg/kg, po after 168 hrs by liquid scintillation counting; assay type: ADME, organism-based
[20] = Drug uptake in albino F344/DuCrlCrlj rat mandibular gland assessed as ng equivalent of CS-1036 at 5 mg/kg, po after 24 hrs by liquid scintillation counting; assay type: ADME, organism-based
[21] = Drug uptake in albino F344/DuCrlCrlj rat bone marrow assessed as ng equivalent of CS-1036 at 5 mg/kg, po after 4 hrs by liquid scintillation counting; assay type: ADME, organism-based
Blood [22] = test: Drug uptake in albino F344/DuCrlCrlj rat blood assessed as ng equivalent of CS-1036 at 5 mg/kg, po after 8 hrs by liquid scintillation counting; assay type: ADME, organism-based; summary of the method: as §2
Plasma [23] = test: Drug uptake in albino F344/DuCrlCrlj rat plasma at 5 mg/kg, po after 24 hrs by liquid scintillation counting; assay type: ADME, organism-based
Thymus [24] = test: Drug uptake in albino F344/DuCrlCrlj rat thymus at 5 mg/kg, po after 1 hr by liquid scintillation counting; assay type: ADME, organism-based
[25] = Drug uptake in albino F344/DuCrlCrlj rat fat assessed as ng equivalent of CS-1036 at 5 mg/kg, po after 8 hrs by liquid scintillation counting; assay type: ADME, organism-based, Adipose tissue; summary of the method: as §1
Pancreas = test: Drug uptake in albino F344/DuCrlCrlj rat pancreas at 5 mg/kg, po after 1 hr by liquid scintillation counting; assay type: ADME, organism-based
[26] = Drug uptake in albino F344/DuCrlCrlj rat eyeball assessed as ng equivalent of CS-1036 at 5 mg/kg, po after 8 hrs by liquid scintillation counting; assay type: ADME, organism-based

C[C@H]1O[C@@H](O[C@H]2[C@H](O)[C@@H](O)[C@@H](O[14C@H]3[14C@H](O)[14CH2]N[14C@@H]3[14CH2]O)O[C@@H]2CO)[C@H](O)[C@@H](O)[C@@H]1O
Radiolabel recovery (Stomach [1]): 129 ngequiv/g | Radiolabel recovery (Zone of skin [2]): 8.2 ngequiv/g | Radiolabel recovery [3]: 42.7 ngequiv/g | Radiolabel recovery (Small intestine): 965 ngequiv/g | Radiolabel recovery [4]: 40.8 ngequiv/g | Radiolabel recovery (Zone of skin [5]): 23.9 ngequiv/g | Radiolabel recovery [6]: 23 ngequiv/g | Radiolabel recovery (Stomach [7]): 16 ngequiv/g | Radiolabel recovery (Stomach [8]): 1670 ngequiv/g | Radiolabel recovery (Spleen): 70.6 ngequiv/g | Radiolabel recovery [9]: 75 ngequiv/g | Radiolabel recovery [10]: 82.9 ngequiv/g | Radiolabel recovery [11]: 7.2 ngequiv/g | Radiolabel recovery (Cerebrum): 19.3 ngequiv/g | Radiolabel recovery (Blood [12]): 35.7 ngequiv/ml | Radiolabel recovery (Thymus [13]): 5.8 ngequiv/g | Radiolabel recovery (Lung): 3.93 ngequiv/g | Radiolabel recovery (Kidney [14]): 520 ngequiv/g | Radiolabel recovery (Heart): 27.2 ngequiv/g | Radiolabel recovery (Zone of skin [15]): 48.7 ngequiv/g | Radiolabel recovery (Kidney [16]): 12 ngequiv/g | Radiolabel recovery (Liver): 14.3 ngequiv/g | Radiolabel recovery (Plasma [17]): 6.1 ngequiv/ml | Radiolabel recovery [18]: 1.74 ngequiv/g | Radiolabel recovery (Thymus [19]): 12 ngequiv/g | Radiolabel recovery [20]: 9 ngequiv/g | Radiolabel recovery [21]: 7.9 ngequiv/g | Radiolabel recovery (Blood [22]): 6.5 ngequiv/ml | Radiolabel recovery (Plasma [23]): 46.3 ngequiv/ml | Radiolabel recovery (Thymus [24]): 23.2 ngequiv/g | Radiolabel recovery [25]: 4.6 ngequiv/g | Radiolabel recovery (Pancreas): 102 ngequiv/g | Radiolabel recovery [26]: 18.9 ngequiv/g
